ChEMBL document CHEMBL1142890, “Structure-antibacterial activity of arylcarbonyl- and arylsulfonyl-piperazine 5-triazolylmethyl oxazolidinones” (2007)
In brackets after ≈: the same amount, converted by molar mass.

Key:
[1] = tested on: Staphylococcus; assay: Antimicrobial activity against methicillin-susceptible coagulase-negative staphylococcus by agar dilution method; format: functional
In short: (§1)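 Agar dilution per CLSI on Mueller-Hinton agar, test agents at 0.12 to 8 µg/ml; test compounds dissolved in 20% water in DMSO, linezolid in 40% water in ethanol, vancomycin in water. Clinical isolates inoculated at final 10^7 CFU/ml, incubated 35 °C for 18 h. MIC = lowest concentration completely inhibiting growth; reported as range across isolates.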

[2] = tested on: Staphylococcus aureus; assay: Antimicrobial activity against methicillin-susceptible Staphylococcus aureus by agar dilution method; format: functional; in short: as §1
[3] = tested on: Staphylococcus aureus; assay: Antimicrobial activity against methicillin-resistant Staphylococcus aureus by agar dilution method; format: functional; in short: as §1
[4] = tested on: Haemophilus influenzae; assay: Antimicrobial activity against Haemophilus influenzae; format: functional
[5] = tested on: Escherichia coli; assay: Antimicrobial activity against Escherichia coli ATCC 25922; format: functional
[6] = tested on: Staphylococcus aureus; assay: Antimicrobial activity against Staphylococcus aureus ATCC 25923 by agar dilution method
[7] = tested on: Moraxella catarrhalis; assay: Antimicrobial activity against Moraxella catarrhalis; format: functional
[8] = tested on: Streptococcus pneumoniae; assay: Antimicrobial activity against Streptococcus pneumoniae by agar dilution method; format: functional
In short: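 Agar dilution per CLSI on Mueller–Hinton agar holding drug dilutions from 0.12 to 8 µg/ml. Staphylococci and enterococci tested on plain MH agar, S. pneumoniae on MH agar with 5% sheep blood. Test compounds dissolved in 20% water in DMSO. Inoculum 10⁷ CFU/ml, incubated 35 °C for 18 h. MIC was the lowest concentration giving complete growth inhibition.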

[9] = tested on: Enterococcus; assay: Antimicrobial activity against vancomycin-sensitive Enterococcus by agar dilution method; format: functional; in short: as §1
[10] = tested on: Staphylococcus; assay: Antimicrobial activity against methicillin-resistant coagulase-negative Staphylococcus by agar dilution method; format: functional; in short: as §1
[11] = tested on: Enterococcus; assay: Antimicrobial activity against vancomycin-resistant Enterococcus by agar dilution method; format: functional; in short: as §1
[12] = tested on: Staphylococcus aureus; assay: Antimicrobial activity against Staphylococcus aureus ATCC 25922 in presence of 50% human plasma […]; format: functional; conditions: ATCC 25923, Plasma, in the assay text read “ATCC 25923” for “ATCC 25922”
In short: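 S. aureus ATCC 25923 tested in Mueller–Hinton broth supplemented with 50% human plasma. Test compounds dissolved in 20% water in DMSO. Inoculum 10⁷ CFU/ml, incubated 35 °C for 18 h. MIC was the lowest concentration completely inhibiting growth.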

| SMILES | MIC [1] [µg/mL] | MIC [2] [µg/mL] | MIC [3] [µg/mL] | MIC [4] [µg/mL] | MIC [5] [µg/mL] | MIC [6] [µg/mL] | MIC [7] [µg/mL] | MIC [8] [µg/mL] | MIC [9] [µg/mL] | MIC [10] [µg/mL] | MIC [11] [µg/mL] | MIC [12] [µg/mL] |
| --- | --- | --- | --- | --- | --- | --- | --- | --- | --- | --- | --- | --- |
| O=C(/C=C/c1ccccc1Cl)N1CCN(c2ccc(N3C[C@H](Cn4ccnn4)OC3=O)cc2F)CC1 | 0.25 (≈ 0.489 µM) | 0.25 (≈ 0.489 µM) | 0.25 (≈ 0.489 µM) | ≥ 8 | ≥ 8 | 0.5 (≈ 0.979 µM) | ≥ 8 | 4 (≈ 7.83 µM) | 0.5 (≈ 0.979 µM) | 0.25 (≈ 0.489 µM) | 0.25 (≈ 0.489 µM) | > 8 |
| O=C(c1ccccc1)N1CCN(c2ccc(N3C[C@H](Cn4ccnn4)OC3=O)cc2F)CC1 | 0.25 (≈ 0.555 µM) | 0.25 (≈ 0.555 µM) | 0.25 (≈ 0.555 µM) | ≥ 8 | ≥ 8 | 1 (≈ 2.22 µM) | ≥ 8 | 1 (≈ 2.22 µM) | 0.25 (≈ 0.555 µM) | 0.25 (≈ 0.555 µM) | 0.25 (≈ 0.555 µM) | 1 |
| O=C(c1ccccc1Cl)N1CCN(c2ccc(N3C[C@H](Cn4ccnn4)OC3=O)cc2F)CC1 | 0.5 (≈ 1.03 µM) | 0.5 (≈ 1.03 µM) | 0.5 (≈ 1.03 µM) | ≥ 8 | ≥ 8 | 1 (≈ 2.06 µM) | ≥ 8 | 4 (≈ 8.25 µM) | 0.5 (≈ 1.03 µM) | 0.5 (≈ 1.03 µM) | 0.5 (≈ 1.03 µM) | 8 |
| O=C(c1ccc(F)cc1)N1CCN(c2ccc(N3C[C@H](Cn4ccnn4)OC3=O)cc2F)CC1 | 0.5 (≈ 1.07 µM) | 0.5 (≈ 1.07 µM) | 0.5 (≈ 1.07 µM) | ≥ 8 | ≥ 8 | 1 (≈ 2.13 µM) | ≥ 8 | 0.5 (≈ 1.07 µM) | 1 (≈ 2.13 µM) | 0.5 (≈ 1.07 µM) | 0.5 (≈ 1.07 µM) | 4 |
| O=C(c1cccnc1)N1CCN(c2ccc(N3C[C@H](Cn4ccnn4)OC3=O)cc2F)CC1 | 0.5 (≈ 1.11 µM) | 0.5 (≈ 1.11 µM) | 0.5 (≈ 1.11 µM) | ≥ 8 | ≥ 8 | 1 (≈ 2.22 µM) | ≥ 8 | 0.5 (≈ 1.11 µM) | 1 (≈ 2.22 µM) | 0.5 (≈ 1.11 µM) | 0.5 (≈ 1.11 µM) | 4 |
| Cc1ccccc1C(=O)N1CCN(c2ccc(N3C[C@H](Cn4ccnn4)OC3=O)cc2F)CC1 | 0.5 (≈ 1.08 µM) | 0.5 (≈ 1.08 µM) | 0.5 (≈ 1.08 µM) | ≥ 8 | ≥ 8 | 2 (≈ 4.31 µM) | ≥ 8 | 1 (≈ 2.15 µM) | 1 (≈ 2.15 µM) | 0.5 (≈ 1.08 µM) | 1 (≈ 2.15 µM) | 8 |
| O=C(c1cccnc1Cl)N1CCN(c2ccc(N3C[C@H](Cn4ccnn4)OC3=O)cc2F)CC1 | 0.5 (≈ 1.03 µM) | 0.5 (≈ 1.03 µM) | 0.5 (≈ 1.03 µM) | ≥ 8 | ≥ 8 | 2 (≈ 4.12 µM) | ≥ 8 | 1 (≈ 2.06 µM) | 1 (≈ 2.06 µM) | 0.5 (≈ 1.03 µM) | 1 (≈ 2.06 µM) | 4 |
| O=C(c1ccco1)N1CCN(c2ccc(N3C[C@H](Cn4ccnn4)OC3=O)cc2F)CC1 | 0.25 (≈ 0.568 µM) | 0.5 (≈ 1.14 µM) | 0.5 (≈ 1.14 µM) | ≥ 8 | ≥ 8 | 1 (≈ 2.27 µM) | ≥ 8 | 0.25 (≈ 0.568 µM) | 0.5 (≈ 1.14 µM) | 0.25 (≈ 0.568 µM) | 0.5 (≈ 1.14 µM) | 4 |
| Cc1cccc(C(=O)N2CCN(c3ccc(N4C[C@H](Cn5ccnn5)OC4=O)cc3F)CC2)c1 | 0.25 (≈ 0.538 µM) | 0.25 (≈ 0.538 µM) | 0.25 (≈ 0.538 µM) | ≥ 8 | ≥ 8 | 0.5 (≈ 1.08 µM) | ≥ 8 | 1 (≈ 2.15 µM) | 0.5 (≈ 1.08 µM) | 0.25 (≈ 0.538 µM) | 0.5 (≈ 1.08 µM) | 8 |
| O=C(c1ccc(Cl)cc1)N1CCN(c2ccc(N3C[C@H](Cn4ccnn4)OC3=O)cc2F)CC1 | 0.12 (≈ 0.247 µM) | 0.25 (≈ 0.516 µM) | 0.25 (≈ 0.516 µM) | ≥ 8 | ≥ 8 | 0.5 (≈ 1.03 µM) | ≥ 8 | 1 (≈ 2.06 µM) | 0.5 (≈ 1.03 µM) | 0.12 (≈ 0.247 µM) | 0.5 (≈ 1.03 µM) | 8 |
| O=C(c1ccccc1F)N1CCN(c2ccc(N3C[C@H](Cn4ccnn4)OC3=O)cc2F)CC1 | 0.25 (≈ 0.534 µM) | 0.25 (≈ 0.534 µM) | 0.25 (≈ 0.534 µM) | ≥ 8 | ≥ 8 | 0.5 (≈ 1.07 µM) | ≥ 8 | 1 (≈ 2.13 µM) | 0.5 (≈ 1.07 µM) | 0.25 (≈ 0.534 µM) | 0.5 (≈ 1.07 µM) | 8 |
